Source: ChEMBL document CHEMBL1208735, “6-(4'-Aryloxy-phenyl)vinyl-1,2,4-trioxanes: a new series of orally active peroxides effective against multidrug-resistant Plasmodium yoelii in Swiss mice” (2010)
The source made the active and inactive calls. No cut-off for these calls is given here.

Legend:
[1] = system: Plasmodium yoelii nigeriensis; test: Antimalarial activity against multi drug-resistant Plasmodium yoelii nigeriensis infected in Swiss mice (Mus musculus) assessed as suppression of parasitaemia level at 48 mg/kg, perorally daily for 4 days; assay type: functional; settings: route oral
In short: (§1)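 Swiss mice (25 ± 1 g) infected day 0 with 1×10^6 parasitized RBC of multidrug-resistant P. yoelii nigeriensis. Groups of five dosed orally in groundnut oil (0.1 ml per dose), days 0–3, two divided doses daily. Parasitaemia read from thin blood smears on day 4 as % suppression. 100% means no parasites seen in 50 oil-immersion fields. β-Arteether was the positive control.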

[2] = system: Plasmodium yoelii nigeriensis; test: Antimalarial activity against multi drug-resistant Plasmodium yoelii nigeriensis infected in Swiss mice (Mus musculus) assessed as suppression of parasitaemia level at 24 mg/kg, perorally daily for 4 days; assay type: functional; settings: route oral; in short: as §1
[3] = system: Plasmodium yoelii nigeriensis; test: Antimalarial activity against multi drug-resistant Plasmodium yoelii nigeriensis infected in Swiss mice (Mus musculus) assessed as protection of patent infection at 48 mg/kg, perorally daily for 4 days measured after 28 days; assay type: functional, organism-based; design: dose 48 mg/kg
In short: (§2)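 Colony-bred Swiss mice (25 ± 1 g) inoculated day 0 with 1×10^6 parasitized RBC of P. yoelii nigeriensis (resistant to chloroquine, mefloquine, halofantrine). Five mice per dose. Oral dosing in groundnut oil, 0.1 ml per dose, days 0–3, given as two divided doses daily. Thin blood smears read through day 28. Mice without patent infection by day 28 scored cured, expressed as cured/treated.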

[4] = system: Plasmodium yoelii nigeriensis; test: Antimalarial activity against multi drug-resistant Plasmodium yoelii nigeriensis infected in Swiss mice (Mus musculus) assessed as suppression of parasitaemia level at 96 mg/kg, perorally daily for 4 days; assay type: functional; settings: route oral; in short: as §1
[5] = system: Plasmodium yoelii nigeriensis; test: Antimalarial activity against multi drug-resistant Plasmodium yoelii nigeriensis infected in Swiss mice (Mus musculus) assessed as protection of patent infection at 96 mg/kg, perorally daily for 4 days measured after 28 days; assay type: functional, organism-based; design: dose 96 mg/kg; in short: as §2
[6] = system: Plasmodium yoelii nigeriensis; test: Antimalarial activity against multi drug-resistant Plasmodium yoelii nigeriensis infected in Swiss mice (Mus musculus) assessed as protection of patent infection at 24 mg/kg, perorally daily for 4 days measured after 28 days; assay type: functional, organism-based; design: dose 24 mg/kg; in short: as §2

Row | SMILES | Activity [1] | Activity [2] | Activity [3] | Activity [4] | Activity [5] | Activity [6]
1 | CCO[C@H]1O[C@@H]2O[C@@]3(C)CC[C@H]4[C@H](C)CC[C@@H]([C@H]1C)[C@@]24OO3 [ARTEMOTIL] | 100% | 100% | Active | – | – | –
2 | C=C(c1ccc(Oc2ccccc2)cc1)C1COC2(OO1)C1CC3CC(C1)CC2C3 (stereo unspecified) | – | – | – | 100% | – | –
3 | C=C(c1ccc(Oc2ccccc2)cc1)C1COC2(CCCC2)OO1 (stereo unspecified) | – | – | – | 100% | – | –
4 | C=C(c1ccc(Oc2ccc3ccccc3c2)cc1)C1COC2(CCCC2)OO1 (stereo unspecified) | 100% | 100% | Active | 100% | Active | inactive
5 | C=C(c1ccc(Oc2cccc3ccccc23)cc1)C1COC2(OO1)C1CC3CC(C1)CC2C3 (stereo unspecified) | – | – | – | 93.15% | inactive | –
6 | C=C(c1ccc(Oc2cccc3ccccc23)cc1)C1COC2(CCCC2)OO1 (stereo unspecified) | 100% | 100% | Active | 100% | Active | inactive
7 | C=C(c1ccc(Oc2ccc(-c3ccccc3)cc2)cc1)C1COC2(CCCCC2)OO1 (stereo unspecified) | – | – | – | 84.39% | inactive | –
8 | C=C(c1ccc(Oc2ccc3ccccc3c2)cc1)C1COC2(OO1)C1CC3CC(C1)CC2C3 (stereo unspecified) | – | – | – | 100% | – | –
9 | C=C(c1ccc(Oc2ccccc2)cc1)C1COC2(CCCCC2)OO1 (stereo unspecified) | – | – | – | 100% | – | –
10 | C=C(c1ccc(Oc2ccc(-c3ccccc3)cc2)cc1)C1COC2(CCCC2)OO1 (stereo unspecified) | 100% | – | inactive | 100% | Active | –
11 | C=C(c1ccc(Oc2ccc(-c3ccccc3)cc2)cc1)C1COC2(OO1)C1CC3CC(C1)CC2C3 (stereo unspecified) | – | – | – | 100% | – | –
12 | C=C(c1ccc(Oc2cccc3ccccc23)cc1)C1COC2(CCCCC2)OO1 (stereo unspecified) | – | – | – | 92.81% | inactive | –
13 | C=C(c1ccc(Oc2ccc3ccccc3c2)cc1)C1COC2(CCCCC2)OO1 (stereo unspecified) | – | – | – | 100% | – | –
